Activity calls are given as the source filed them. Unless noted, no cut-off for these calls is given here.
Tests used:
Leishmania donovani [1] = assay: Cytotoxicity against SSG-resistant Leishmania donovani Ld39 by MTS assay; assay type: organism-based
Procedure, shortened: (§1)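 Promastigotes in Schneider's Drosophila medium (pH 6.9) with 10% heat-inactivated FCS, 4 mM glutamine and gentamicin at 27°C. Seeded at 10^5 cells/well, exposed to a range of modulator concentrations (up to 200 μM) for 72 h at 27°C. MTS/PMS added, 4 h colour development, OD 490 nm. Survival expressed relative to untreated wells; ≥2 independent experiments in triplicate.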

Leishmania donovani [2] = assay: Cytotoxicity against wild-type Leishmania donovani LdAG83 by MTS assay; assay type: organism-based; details: AG83; procedure, shortened: as §1
Leishmania enriettii [3] = assay: Cytotoxicity against pentamidine-resistant Leishmania enriettii LePentR50 by MTS assay; assay type: organism-based; procedure, shortened: as §1
Leishmania donovani [4] = assay: Increase of SSG accumulation in drug-resistant Leishmania donovani Ld39 at 60 uM relative to LdAG83 cells; assay type: functional, organism-based
Procedure, shortened: (§2)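 Axenic amastigotes made by shifting 4-day promastigotes into supplemented M199 at 37°C for 24 h. 1 ml (2 × 10^8 cells/ml) incubated with 0.05 mM SSG plus modulator (0, 30, 60 μM) for 3 h at 37°C. After PBS washes, cells digested in nitric acid. Total Sb measured by ICP-MS (m/z 121/123, In internal standard), in nmol/mg protein. Expressed as % of LdAG83; triplicates, two experiments.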

[5] = Resistance reversal as >50% reduction in pentamidine IC50 in Leishmania enriettii LeV160 overexpressing LeMDR1 by MTS assay; assay type: functional
Procedure, shortened: (§3)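 L. enriettii promastigotes are wild type, LeMDR1−/− (no drug in culture) or LeV160 (maintained in 160 μg/ml vinblastine). Seeded at 10^5 cells/well with graded pentamidine plus 6 μM modulator for 72 h at 27°C. MTS read-out at 490 nm gives the pentamidine IC50. Three independent experiments in triplicate.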

[6] = Resistance reversal as >50% reduction in pentamidine IC50 in Leishmania enriettii LeMDR1-/- by MTS assay; assay type: functional; procedure, shortened: as §3
[7] = Toxicity against pentamidine-resistance Leishmania enriettii LePentR50 upto 6 uM
[8] = Effect on modulating drug-resistance of wild type SSG-sensitive Leishmania donovani LdAG83 promastigotes assessed as reversal of resistance at 6 uM after 72 hrs by MTS; assay type: functional
Procedure, shortened: (§4)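 Ld39 or LdAG83 promastigotes seeded at 10^5 cells/well with serial SSG dilutions plus modulator (0, 1, 2, 4, 6 μM) for 72 h at 27°C. SSG concentrations differ between the two strains. Percentage survivors by MTS. Triplicate points, three separate experiments.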

[9] = Resistance reversal as >50% reduction in pentamidine IC50 in drug-resistant Leishmania enriettii LePentR50 by MTS assay; assay type: functional
Procedure, shortened: (§5)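 Promastigotes seeded at 10^5 cells/well and incubated 72 h at 27°C with serial concentrations of SSG (L. donovani) or pentamidine (L. enriettii LePentR50), each with 6 μM modulator or DMSO solvent control. Survival read by MTS/PMS at 490 nm after 4 h. […] Triplicates per concentration.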

Leishmania donovani [10] = assay: Increase of SSG accumulation in drug-resistant Leishmania donovani Ld2001 at 30 uM relative to LdAG83 cells; assay type: functional, organism-based; procedure, shortened: as §2
Leishmania enriettii [11] = assay: Cytotoxicity against drug-resistant Leishmania enriettii LePentR50 at 60 uM after 3 hrs; assay type: organism-based; details: in vitro
Leishmania donovani [12] = assay: Increase of SSG accumulation in drug-resistant Leishmania donovani Ld2001 at 60 uM relative to LdAG83 cells; assay type: functional, organism-based; procedure, shortened: as §2
[13] = Effect on modulating SSG-resistance of Leishmania donovani Ld39 promastigotes assessed as reversal of resistance at 6 uM after 72 hrs by MTS; assay type: functional; procedure, shortened: as §4
Leishmania enriettii [14] = assay: Increase of pentamidine accumulation in drug-resistant Leishmania enriettii LePentR50 promastigotes at 30 uM after 3 hrs; assay type: functional, organism-based
Procedure, shortened: (§6)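 4-day-old LePentR50 promastigotes (2 × 10^8 cells/ml, 1 ml) incubated with 0.84 mM pentamidine plus modulator (0, 15, 30, 60 μM) for 3 h at 27°C in the dark. Cells washed with cold PBS and lysed in 75% acetonitrile by freeze-thaw. Pentamidine quantified by ion-pair C18 HPLC at 265 nm against a standard curve and expressed per mg protein. Triplicates, repeated twice.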

[15] = Resistance reversal as >50% reduction in SSG IC50 in drug-resistant Leishmania donovani Ld2001 by MTS assay; assay type: functional; procedure, shortened: as §5
Leishmania enriettii [16] = assay: Increase of pentamidine accumulation in drug-resistant Leishmania enriettii LePentR50 promastigotes at 60 uM after 3 hrs; assay type: functional, organism-based; procedure, shortened: as §6
[17] = Effect on modulating pentamidine-resistance of Leishmania enriettii LePentR50 assessed as decrease in survival after 72 hrs by MTS; assay type: functional
Procedure, shortened: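 LePentR50 promastigotes seeded at 10^5 cells/well, exposed 72 h at 27°C to graded modulator alone or with 60 μg/ml pentamidine. MTS survival as percentage of untreated. […] Triplicates, three repeats.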

Leishmania donovani [18] = assay: Increase of SSG accumulation in drug-resistant Leishmania donovani Ld39 at 30 uM relative to LdAG83 cells; assay type: functional, organism-based; procedure, shortened: as §2
Leishmania donovani [19] = assay: Cytotoxicity against wild-type Leishmania donovani at 60 uM after 3 hrs; assay type: organism-based; details: in vitro
[20] = Resistance reversal as >50% reduction in SSG IC50 in wild-type Leishmania donovani LdAG83 by MTS assay; assay type: functional; procedure, shortened: as §5
Leishmania enriettii [21] = assay: Increase of pentamidine accumulation in drug-resistant Leishmania enriettii LePentR50 promastigotes at 15 uM after 3 hrs; assay type: functional, organism-based; procedure, shortened: as §6
[22] = Resistance reversal as >50% reduction in SSG IC50 in drug-resistant Leishmania donovani Ld39 by MTS assay; assay type: functional; procedure, shortened: as §5
[23] = Resistance reversal as >50% reduction in pentamidine IC50 in wild-type Leishmania enriettii by MTS assay; assay type: functional; procedure, shortened: as §3

O=c1cc(-c2ccc(OCCOCCOCCOCCOCCOCCOCCOCCOCCOCCOc3ccc(-c4cc(=O)c5c(O)cc(O)cc5o4)cc3)cc2)oc2cc(O)cc(O)c12
IC50 (Leishmania donovani [1]): > 200 µM
IC50 (Leishmania donovani [2]): > 200 µM

O=c1cc(-c2ccc(OCCOCCOCCOCCOCCOc3ccc(-c4cc(=O)c5c(O)cc(O)cc5o4)cc3)cc2)oc2cc(O)cc(O)c12
IC50 (Leishmania enriettii [3]): 70 µM
IC50 (Leishmania donovani [1]): 42 µM
IC50 (Leishmania donovani [2]): 30 µM

O=c1cc(-c2ccc(OCCOCCOCCOCCOCCOCCOCCOCCOCCOCCOCCOCCOCCOc3ccc(-c4cc(=O)c5c(O)cc(O)cc5o4)cc3)cc2)oc2cc(O)cc(O)c12
IC50 (Leishmania donovani [1]): 60 µM
IC50 (Leishmania donovani [2]): 50 µM

O=c1cc(-c2ccc(OCCOCCOCCO)cc2)oc2cc(O)cc(O)c12
IC50 (Leishmania enriettii [3]): > 200 µM
IC50 (Leishmania donovani [1]): > 200 µM
IC50 (Leishmania donovani [2]): > 200 µM

O=c1cc(-c2ccc(OCCOCCOCCOCCOc3ccc(-c4cc(=O)c5c(O)cc(O)cc5o4)cc3)cc2)oc2cc(O)cc(O)c12
Drug uptake (Leishmania donovani [4]): 90%
Resistance reversal [5]: Active
Resistance reversal [6]: Active
Toxicity [7]: Not Toxic
Resistance reversal [8]: inactive
Resistance reversal [9]: Active
Drug uptake (Leishmania donovani [10]): 83%
Activity (Leishmania enriettii [11]): Not Active
Drug uptake (Leishmania donovani [12]): 69%
Resistance reversal [13]: Dose-dependent effect
Drug uptake (Leishmania enriettii [14]): 4.69 µM
Resistance reversal [15]: Active
Drug uptake (Leishmania enriettii [16]): 26.6 µM
IC50 (Leishmania enriettii [3]): > 200 µM
IC50 (Leishmania donovani [1]): 10 µM
EC50 [17]: 0.94 µM
Drug uptake (Leishmania donovani [18]): 74%
Activity (Leishmania donovani [19]): Not Active
Resistance reversal [20]: inactive
Drug uptake (Leishmania enriettii [21]): 2.95 µM
IC50 (Leishmania donovani [2]): 7 µM
Resistance reversal [22]: Active
Resistance reversal [23]: Active

O=c1cc(-c2ccc(OCCOCCOCCOc3ccc(-c4cc(=O)c5c(O)cc(O)cc5o4)cc3)cc2)oc2cc(O)cc(O)c12
Resistance reversal [5]: Active
Resistance reversal [6]: Active
Resistance reversal [9]: Active
Resistance reversal [13]: Dose-dependent effect
Resistance reversal [15]: Active
IC50 (Leishmania donovani [1]): 11 µM
EC50 [17]: 1.85 µM
Resistance reversal [20]: inactive
IC50 (Leishmania donovani [2]): 8 µM
Resistance reversal [22]: Active

O=c1cc(-c2ccc(O)cc2)oc2cc(O)cc(O)c12 [APIGENIN]
IC50 (Leishmania enriettii [3]): 55 µM
IC50 (Leishmania donovani [1]): 43 µM
IC50 (Leishmania donovani [2]): 32 µM

O=c1cc(-c2ccc(OCCOc3ccc(-c4cc(=O)c5c(O)cc(O)cc5o4)cc3)cc2)oc2cc(O)cc(O)c12
IC50 (Leishmania donovani [2]): 95 µM

O=c1cc(-c2ccc(OCCOCCOCCOCCOCCOCCOCCOCCOc3ccc(-c4cc(=O)c5c(O)cc(O)cc5o4)cc3)cc2)oc2cc(O)cc(O)c12
IC50 (Leishmania donovani [1]): 14 µM
IC50 (Leishmania donovani [2]): 12 µM

O=c1cc(-c2ccc(OCCOCCOCCOCCOCCOCCOCCOCCOCCOc3ccc(-c4cc(=O)c5c(O)cc(O)cc5o4)cc3)cc2)oc2cc(O)cc(O)c12
IC50 (Leishmania donovani [1]): 14 µM
IC50 (Leishmania donovani [2]): 10 µM

O=c1cc(-c2ccc(OCCOCCOCCOCCOCCOCCOc3ccc(-c4cc(=O)c5c(O)cc(O)cc5o4)cc3)cc2)oc2cc(O)cc(O)c12
IC50 (Leishmania enriettii [3]): 40 µM
IC50 (Leishmania donovani [1]): 13 µM
IC50 (Leishmania donovani [2]): 11 µM

— ChEMBL document CHEMBL1142086, “Flavonoid dimers as bivalent modulators for pentamidine and sodium stiboglucanate resistance in leishmania” (Antimicrob Agents Chemother, 2007)
